Assay [1] has as its target T1, Clathrin heavy chain 1 (Homo sapiens, UniProt Q00610). The assay is described as follows: Inhibition of recombinant GST-tagged clathrin heavy chain (unknown origin) at 100 uM after 1 hr by ELISA.
For assay [2], the species on record is Ovis aries. The settings on record: 300 uM.
The test system of the next assay is U2OS. Put plainly: Inhibition of clathrin in human U2OS cells assessed as texas red-Tf endocytosis incubated 30 mins prior to texas red-Tf addition measured after 8 mins. The assay is classed as cell-based. In a few lines:
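U2OS cells preincubated 30 min with inhibitor (1 to 300 μM) or vehicle, then 4 μg/mL Tf-A594 added for 8 min at 37 °C. Uptake quantified by automated imaging and analysis, ~1200 cells per point. IC50 fitted; reported as mean ±95% CI from three wells.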

The nature of assay [3]: Inhibition of phosphotidylserine-stimulated sheep brain dynamin 1 GTPase activity assessed as inhibition of phosphate release from GTP after 30 mins by malachite green reagent method. Also on record: species or system Ovis aries. An outline of the steps: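 Native dynamin I purified from sheep brain (peripheral membrane fraction, GST-Amph2-SH3-sepharose affinity). Dynamin (20 nM) stimulated by 4 μg/mL sonicated phosphatidylserine with compound for 30 min at 37 °C. Buffer: 5 mM Tris-HCl pH 7.4, 10 mM NaCl, 2 mM Mg2+, 1 μg/mL leupeptin, 0.1 mM PMSF, 0.3 mM GTP. Phosphate release read by malachite green.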

Assay [4] concerns the target T1, Clathrin heavy chain 1. Put plainly: Inhibition of recombinant GST-tagged clathrin heavy chain (unknown origin) after 1 hr by ELISA.
Assay [5] is filed under the species Ovis aries. The assay is described as follows: Inhibition of phosphotidylserine-stimulated sheep brain dynamin 1 GTPase activity assessed as inhibition of phosphate release from GTP at 100 uM after 30 mins by malachite green reagent method.

The structures appear in SMILES notation. The source made the active and inactive calls. No cut-off for these calls is given here.

T1 sequence (Q00610 whole entry): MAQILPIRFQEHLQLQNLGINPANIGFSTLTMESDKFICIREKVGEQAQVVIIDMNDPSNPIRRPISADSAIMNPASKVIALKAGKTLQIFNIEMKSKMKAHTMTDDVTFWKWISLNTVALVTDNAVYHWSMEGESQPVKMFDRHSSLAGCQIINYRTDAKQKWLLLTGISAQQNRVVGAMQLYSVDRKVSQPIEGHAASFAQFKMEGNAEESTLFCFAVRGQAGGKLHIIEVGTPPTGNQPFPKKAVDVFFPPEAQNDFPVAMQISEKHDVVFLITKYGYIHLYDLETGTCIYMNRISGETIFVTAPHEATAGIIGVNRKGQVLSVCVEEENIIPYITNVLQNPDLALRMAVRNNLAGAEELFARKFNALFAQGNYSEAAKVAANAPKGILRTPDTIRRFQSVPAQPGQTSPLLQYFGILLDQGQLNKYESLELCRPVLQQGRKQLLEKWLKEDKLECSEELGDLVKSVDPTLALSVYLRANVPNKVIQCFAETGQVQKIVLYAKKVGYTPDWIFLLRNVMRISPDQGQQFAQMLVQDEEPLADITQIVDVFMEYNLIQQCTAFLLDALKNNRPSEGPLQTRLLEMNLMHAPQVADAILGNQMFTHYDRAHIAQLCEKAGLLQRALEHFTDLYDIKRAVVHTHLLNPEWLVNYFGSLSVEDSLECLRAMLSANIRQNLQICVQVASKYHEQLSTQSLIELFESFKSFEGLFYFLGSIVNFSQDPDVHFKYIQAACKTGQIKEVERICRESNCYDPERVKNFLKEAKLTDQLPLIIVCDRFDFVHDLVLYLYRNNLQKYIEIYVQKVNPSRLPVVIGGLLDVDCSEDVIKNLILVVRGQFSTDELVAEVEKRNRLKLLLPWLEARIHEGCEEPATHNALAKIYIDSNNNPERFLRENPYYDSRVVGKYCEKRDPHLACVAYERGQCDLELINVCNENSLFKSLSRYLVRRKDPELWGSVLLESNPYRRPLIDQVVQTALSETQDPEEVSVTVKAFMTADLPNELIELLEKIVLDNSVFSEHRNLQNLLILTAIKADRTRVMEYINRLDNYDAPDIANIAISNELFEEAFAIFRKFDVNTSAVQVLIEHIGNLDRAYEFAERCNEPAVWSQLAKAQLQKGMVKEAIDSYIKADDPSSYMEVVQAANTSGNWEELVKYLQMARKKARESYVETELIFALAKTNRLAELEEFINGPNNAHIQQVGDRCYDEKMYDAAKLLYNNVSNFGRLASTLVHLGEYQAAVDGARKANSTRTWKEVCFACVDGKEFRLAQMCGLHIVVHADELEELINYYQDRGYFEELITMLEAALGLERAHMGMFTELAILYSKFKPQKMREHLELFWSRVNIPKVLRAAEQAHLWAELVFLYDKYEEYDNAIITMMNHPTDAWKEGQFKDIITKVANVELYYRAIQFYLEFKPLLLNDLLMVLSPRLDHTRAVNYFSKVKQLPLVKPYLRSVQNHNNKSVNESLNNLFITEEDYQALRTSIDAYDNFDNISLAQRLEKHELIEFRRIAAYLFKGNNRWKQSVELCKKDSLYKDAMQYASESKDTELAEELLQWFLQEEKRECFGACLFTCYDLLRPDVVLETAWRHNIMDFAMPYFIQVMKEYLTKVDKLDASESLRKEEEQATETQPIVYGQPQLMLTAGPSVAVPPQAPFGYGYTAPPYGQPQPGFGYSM

Take `Nc1ccc(CN2C(=O)c3cccc4cc(N)cc(c34)C2=O)cc1`: the inhibition entry at Clathrin heavy chain 1 [1] is “inactive”. With `O=C1c2cccc3cc(S(=O)(=O)O)cc(c23)C(=O)N1Cc1ccc(O)cc1`, the inhibition entry in the assay listed under Ovis aries [2] and in the assay on U2OS was “inactive” each time. With `Nc1cccc(CN2C(=O)c3cccc4cc(S(=O)(=O)O)cc(c34)C2=O)c1`, in assay [3], the IC50 stood at 264 µM. For the same compound, the inhibition entry in the assay on U2OS is “inactive”. For `O=C(O)c1ccc(CN2C(=O)c3cccc4cc(S(=O)(=O)O)cc(c34)C2=O)cc1` the same measures were 185 µM and “inactive”. Turning to `COc1cc2c3c(cccc3c1)C(=O)N(Cc1ccc(N)cc1)C2=O`, the inhibition result at Clathrin heavy chain 1 [1] is “inactive”. Take `O=C1c2cccc3cc(S(=O)(=O)O)cc(c23)C(=O)N1Cc1ccc(Cl)cc1`: the 50% inhibitory concentration (IC50) in assay [3] came out at 111 µM. In the assay on U2OS, the inhibition result is “inactive”. Take `Nc1ccc(CN2C(=O)c3cccc4cc(Br)cc(c34)C2=O)cc1`: the inhibition result on Clathrin heavy chain 1 [1] was “inactive”.

Turning to `Nc1ccc(CN2C(=O)c3cccc4c([N+](=O)[O-])ccc(c34)C2=O)cc1`, at Clathrin heavy chain 1 [1], the inhibition result is “inactive”.

In the case of `CN(C)c1ccc(CN2C(=O)c3cccc4cc(S(=O)(=O)O)cc(c34)C2=O)cc1`, the inhibition entry in the assay listed under Ovis aries [2] and with U2OS was “inactive” each time. With `CCCN1C(=O)c2cccc3c(N)c(S(=O)(=O)O)cc(c23)C1=O`, the IC50 at Clathrin heavy chain 1 [4] amounted to 120 µM. As to `Nc1ccc(CN2C(=O)c3cccc4cc([N+](=O)[O-])cc(c34)C2=O)cc1`, the inhibition result at Clathrin heavy chain 1 [1] was “inactive”.

As to `Nc1ccc(CN2C(=O)c3cccc4c(Br)ccc(c34)C2=O)cc1`, the inhibition result on Clathrin heavy chain 1 [1] was “inactive”. `Nc1ccc(N2C(=O)c3cccc4cc(S(=O)(=O)O)cc(c34)C2=O)cc1`: the inhibition result in the assay listed under Ovis aries [5], at Clathrin heavy chain 1 [1] and with U2OS was “inactive” in each case. Regarding `Nc1ccc(CN2C(=O)c3cc([N+](=O)[O-])cc4cc([N+](=O)[O-])cc(c34)C2=O)cc1`, the inhibition entry at Clathrin heavy chain 1 [1] is “inactive”. Regarding `Nc1ccc(CN2C(=O)c3cccc4cc(S(=O)(=O)O)cc(c34)C2=O)cc1`, the inhibition result in the assay listed under Ovis aries [5] and with U2OS was “inactive” in each case. `COc1ccc(CN2C(=O)c3cccc4cc(S(=O)(=O)O)cc(c34)C2=O)cc1`: the inhibition entry in the assay filed under Ovis aries [2] and in the assay on U2OS was “inactive” each time. For `Nc1ccc(CN2C(=O)c3cccc4c(Cl)ccc(c34)C2=O)cc1`, the inhibition result at Clathrin heavy chain 1 [1] was “inactive”. Take `O=C1c2cccc3cc(S(=O)(=O)O)cc(c23)C(=O)N1Cc1ccccc1`: the inhibition entry in the assay listed under Ovis aries [2] and in the assay on U2OS was “inactive” throughout. For the compound `O=C1c2cccc3cc(S(=O)(=O)O)cc(c23)C(=O)N1Cc1ccc(Br)cc1`, the inhibition entry in the assay listed under Ovis aries [2] and in the assay on U2OS was “inactive” in each case.

`Nc1ccc(CN2C(=O)c3cccc4cc(O)cc(c34)C2=O)cc1`: the inhibition entry at Clathrin heavy chain 1 [1] is “inactive”. As to `O=C1c2cccc3cc(S(=O)(=O)O)cc(c23)C(=O)N1Cc1ccc([N+](=O)[O-])cc1`, in assay [3], the IC50 amounted to 49 µM. In addition, the inhibition entry at Clathrin heavy chain 1 [1] and with U2OS was “inactive” throughout. Regarding `Nc1ccc(CN2C(=O)c3cccc4c(S(=O)(=O)O)ccc(c34)C2=O)cc1`, the inhibition result on Clathrin heavy chain 1 [1] is “inactive”.

`O=C1c2cccc3cc(S(=O)(=O)O)cc(c23)C(=O)N1Cc1ccc(F)cc1`: the IC50 in assay [3] was found to be 306 µM. In the assay on U2OS, the inhibition entry is “inactive”. The like results for `Nc1ccccc1CN1C(=O)c2cccc3cc(S(=O)(=O)O)cc(c23)C1=O` were, in that order, 108 µM and “inactive”.

With `Nc1ccc(CN2C(=O)c3cccc4c(N)ccc(c34)C2=O)cc1`, on Clathrin heavy chain 1 [1], the inhibition entry was “inactive”. As for `Cc1ccc(CN2C(=O)c3cccc4cc(S(=O)(=O)O)cc(c34)C2=O)cc1`, the inhibition result in the assay filed under Ovis aries [2] and with U2OS was “inactive” in each case. For the compound `Nc1ccc(CN2C(=O)c3cccc4cccc(c34)C2=O)cc1`, the inhibition entry on Clathrin heavy chain 1 [1] is “inactive”.

The values are drawn from ChEMBL document CHEMBL3108769, “Development of 1,8-naphthalimides as clathrin inhibitors” (J Med Chem, 2014).
